Myeloid diff 2: compounds promoting myeloid differentiation; ER-HoxA9 myeloid progenitors, lysozyme-GFP differentiation, flow cytometry; calls only at 10 µM; 360,000 tested, 1% active; AID 624256;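 active = normalized GFP-positive differentiation at or above the plate's own cutoff, the solvent-only control mean plus 3 SD; inconclusive = no clear call, values can overlap the other calls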;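 note: cells exposed to compound for four days before flow analysis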
T cell modulator: modulates CD8 T cell binding to vesicles | 2C CD8+ T cell-vesicle binding, flow cytometry; active compounds read low | response (vesicle binding), % at 7 µM | AID 2052 | 330,000 tested, 0.068% active;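 active = response, share of CD8 T cells binding vesicles, and their 90th percentile fluorescence all below set limits, cut at about 80% in these data, passing the limit was not always enough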;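 note: values below 100% mean blocked vesicle binding to the CD8+ T cells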
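Incubation: binding step 1.5 h, 37 °C, antibody labelling 20 min, ice; system: murine 2C transgenic CD8+ T lymphocytes; technique: cytometric PE anti-B7-1 and Alexa647 anti-CD8 signals after 1% paraformaldehyde fixation; also added: QL9-charged Drosophila Ld/ICAM-1/B7-1 vesicles; control set: naked versus QL9-loaded vesicles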
Vif inh: inhibitors of HIV Vif. HEK293T cells, Vif self-association by quenched fluorescence, imaging, 24 h. inhibition, % at 7.49 µM. 340,000 tested, 0.35% active; in the data active = inhibition above about 50%, passing the limit was not always enough; inconclusive = no clear call, values can overlap the other calls; inactive = below about 31%
DSG3 Ab inh: human desmoglein-3 autoantibody binding inhibition. 310,000 tested, 0.48% active. AID 588358. DSG3-coupled beads, scFv-anti-DSG3-GFP binding, flow cytometry; active compounds read low. binding (percent of control), % at 10 µM. P32926;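 active = binding more than 3 SD below its plate's average and above zero; inconclusive = below that plate limit but binding exactly zero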;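 note: hits lower antibody fragment binding to DSG3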
Target sequence (P32926 whole entry, looked up, the tested form may be a part): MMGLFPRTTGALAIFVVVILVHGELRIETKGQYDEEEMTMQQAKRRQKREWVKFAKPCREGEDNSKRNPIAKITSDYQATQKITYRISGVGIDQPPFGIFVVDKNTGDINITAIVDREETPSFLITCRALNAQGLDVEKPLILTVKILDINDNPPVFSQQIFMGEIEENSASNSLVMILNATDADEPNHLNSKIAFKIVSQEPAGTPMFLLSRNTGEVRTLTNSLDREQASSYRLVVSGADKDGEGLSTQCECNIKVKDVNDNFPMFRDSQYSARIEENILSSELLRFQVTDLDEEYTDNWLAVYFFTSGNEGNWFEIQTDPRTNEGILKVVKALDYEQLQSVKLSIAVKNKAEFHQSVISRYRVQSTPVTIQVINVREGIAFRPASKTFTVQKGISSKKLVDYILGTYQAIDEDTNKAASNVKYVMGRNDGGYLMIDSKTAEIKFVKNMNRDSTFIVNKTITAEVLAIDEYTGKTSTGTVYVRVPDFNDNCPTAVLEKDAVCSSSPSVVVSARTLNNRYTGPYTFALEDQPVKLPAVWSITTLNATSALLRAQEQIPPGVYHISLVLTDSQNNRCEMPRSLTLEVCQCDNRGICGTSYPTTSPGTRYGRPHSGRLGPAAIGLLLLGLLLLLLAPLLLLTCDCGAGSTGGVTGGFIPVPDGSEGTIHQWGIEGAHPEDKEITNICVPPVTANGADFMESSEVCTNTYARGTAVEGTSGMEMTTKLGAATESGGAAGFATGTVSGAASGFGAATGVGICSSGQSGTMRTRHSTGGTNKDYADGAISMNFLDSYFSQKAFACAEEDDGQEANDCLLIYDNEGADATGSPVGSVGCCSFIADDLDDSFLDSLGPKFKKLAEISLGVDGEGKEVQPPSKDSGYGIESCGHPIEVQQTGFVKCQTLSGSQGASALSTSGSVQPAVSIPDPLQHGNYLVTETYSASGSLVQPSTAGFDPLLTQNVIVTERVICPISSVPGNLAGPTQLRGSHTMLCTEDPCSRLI
A number is an active result; . = inactive; ? = inconclusive; / = not tested or not shown; + = active, no number. Sampled rows, rich in hits. Any-hit rate of the full collection: about 1.7%.

SMILES | Myeloid diff 2 | T cell modulator | Vif inh | DSG3 Ab inh
C=C1CCCC2OC(CC3=CC4/C(C)=C/CC(C)CC(/C=C(\C)C(O)C5CC(O)C(O)C(CCC(O)/C=C/C(C)=C/CCC6=NCCC(C3)C64C)O5)OC(=O)CC3OC(C(O)C1)C(O)C3O)CC(O)C2O (stereo unspecified) | . | / | 118 | /
Cc1ccc(CSc2nnc(-c3ccccn3)n2Cc2cccs2)cc1 | . | / | / | /
O=C(Cn1sc2ccccc2c1=O)Nc1ccc(F)cc1 | . | / | . | .
O=C1N=C(N2CCOCC2)S/C1=C/c1cccs1 | + | . | / | .
Cn1c(SSc2ccc(-c3cccnc3)n2C)ccc1-c1cccnc1 | ? | / | . | .
COC(=O)C(C#N)(CCC(=O)c1ccccc1)CCC(=O)c1ccccc1 | . | / | . | /
O=[N+]([O-])c1ccc(S(=O)(=O)NN=Cc2ccc(Cl)c(Cl)c2)cc1 | . | / | . | .
CN(C)c1ccc(/C=C2\SC(=O)N(CCc3nnc(N)s3)C2=O)cc1 | . | . | 96 | .
COc1ccc(C(C)(C)C)cc1NC(=O)CCc1c(C)noc1C | . | . | . | .
OC[C@@H]1CN(Cc2ccc3c(c2)OCO3)C[C@H](n2cnc3c(NC4CC4)ncnc32)O1 | . | / | . | /
CCC(C)C1/C=C\CC(NC(=O)OCC2c3ccccc3-c3ccccc32)CC(=O)N1Cc1ccccc1 (stereo unspecified) | . | / | . | .
CN1C(=O)c2ccccc2CC12c1ccccc1C(=O)N2C (stereo unspecified) | . | / | . | .
COc1ccc2ccccc2c1C=NN1CCCCC1 | . | / | . | .
O=C(Cc1ccccc1)Nc1ccc(N2CCOCC2)cc1 | . | . | 59 | .
O=C1CS/C(=N/N=C/c2ccncc2)N1 | . | . | . | 81
Cc1ccc(C(=O)N/C(=C\c2ccc(-c3ccc(Cl)cc3)o2)C(=O)NCCCN(C)C)cc1 | + | . | . | /
Cc1ccc(Cn2cc(/C=N/Nc3ccc([N+](=O)[O-])cn3)c3ccccc32)cc1 | + | . | . | .
CN(C)S(=O)(=O)n1cc(/C=C(\NC(=O)c2ccccc2F)C(=O)N2CCOCC2)c2ccccc21 | . | . | . | 18
CC1(c2nc3ccccc3cc2C#N)OCCO1 | . | / | . | .
CCC[C@@H]1C[C@@]1(CCC)[C@@H](NP(=O)(c1ccccc1)c1ccccc1)c1ccc(C(=O)OC)cc1 | / | . | / | /
CC(Sc1nc2ccccc2c(=O)n1CC1CCCO1)C(=O)Nc1ccc(S(N)(=O)=O)cc1 (stereo unspecified) | . | . | . | .
O=C(c1ccccc1NS(=O)(=O)c1ccc([N+](=O)[O-])cc1[N+](=O)[O-])N1O[C@@H]2C=C[C@H]1C2 | . | / | . | .
Cc1ccc(CNS(=O)(=O)c2ccc(Cl)s2)cc1 | . | / | . | .
COc1ccc(CCNC(=S)NCCc2ccc(OC)c(OC)c2)cc1OC | . | 66.0 | . | .
COc1cc(C(=O)Nc2cc(S(C)(=O)=O)ccc2Cl)ccc1OCC(=O)N1CCOCC1 | . | . | . | .
SMILES | Myeloid diff 2 | T cell modulator | Vif inh | DSG3 Ab inh
O=C(Nc1ccc(-c2nc3ccc(NC(=O)c4cccs4)cc3[nH]2)cc1)c1cccs1 | / | . | 80 | .
Nc1nc(SCc2ccccc2)c2ncn(C3CCCCC3)c2n1 | . | / | . | .
COc1ccc(-c2nc(SCC(=O)N(CC(C)C)c3c(N)n(Cc4ccccc4)c(=O)[nH]c3=O)n[nH]2)cc1 | . | . | . | .
CC1CCCCC1NC(=O)CCCCn1c(=O)[nH]c2ccsc2c1=O (stereo unspecified) | + | . | . | /
CCCc1c(-c2ccc(F)cc2)ncn1Cc1ccccc1OC | . | / | / | /
COc1cc(C(=O)Nc2nnc(C)s2)c([N+](=O)[O-])cc1OC | . | . | . | 85
COc1ccc(CNC(=O)C2Cc3c(-c4ccc5c(c4)OCO5)ccnc3O2)cc1OC (stereo unspecified) | . | / | . | /
COCCN1C(=O)C(=O)/C(=C(/O)c2cccc(OC)c2)C1c1ccc(C)o1 (stereo unspecified) | . | 75 | / | .
O=C(NC(=S)Nc1ccc(N2CCOCC2)cc1)c1ccc(Cl)cc1 | . | . | . | 73
CCNC(=O)C1(C)CCN(Cc2ccccc2-c2ccccc2)C1 (stereo unspecified) | . | / | . | /
COC(=O)c1c(C)[nH]c(C(=O)CC#N)c1C | + | . | . | .
Cc1ccc(-c2nc(CS(=O)CC(=O)NCCC(C)C)c(C)o2)cc1 (stereo unspecified) | . | . | / | 72
COc1ccc(CCNC(=O)COc2ccc(-c3ccc(C)cc3)cc2)cc1OC | . | . | . | 83.1
CSCC[C@H](NC(=O)Cc1c(C)c2cc3c(C)c(C)oc3cc2oc1=O)C(=O)N[C@@H](C(=O)O)c1ccccc1 | . | / | . | /
O=C(NC(NC(=S)N1CCOCC1)C(Cl)(Cl)Cl)c1ccc(Cl)cc1 (stereo unspecified) | + | . | . | .
COc1cc(/C=C2/SC(=Nc3ccc(O)cc3)NC2=O)cc(OC)c1O | + | . | . | .
COc1cc2c3nnc(-c4ccc(F)cc4)c-3cn(Cc3ccc(C)cc3)c2cc1OC | + | . | . | .
CC(=O)Nc1ccc(-c2ccnc3c2CC(C)(C(=O)Nc2cccc(OC(F)(F)F)c2)O3)cc1 (stereo unspecified) | . | / | . | /
Cc1cccc2cc(C#N)c(NCCNS(=O)(=O)c3ccc4c(c3)OCCO4)nc12 | + | . | . | /
COc1ccc(C(NC(=O)C2CCN(CCCOc3ccccc3)CC2)c2cccs2)cc1 (stereo unspecified) | . | / | / | /
O=C(Nc1ccc(Cl)c(Cl)c1)c1ccc(Cn2c(=O)[nH]c3ccsc3c2=O)cc1 | . | . | / | 66
O=C(NCc1ccc(F)cc1F)[C@@H]1CCCN1C(=O)[C@@H]1CCCN1C(=O)c1ccccc1 | . | / | / | /
CCCCCn1cnnc1SCC(=O)c1c(N)n(C2CC2)c(=O)[nH]c1=O | . | / | . | .
CCCCn1c(SCC(=O)Nc2nnc(C(C)C)s2)nc2c1c(=O)n(C)c(=O)n2C | . | . | 52 | .
C[C@H]1CN([C@@H](C)CO)C(=O)c2cc(C#Cc3ccccn3)cnc2O[C@@H]1CN(C)Cc1ccccc1 | . | / | . | /
SMILES | Myeloid diff 2 | T cell modulator | Vif inh | DSG3 Ab inh
Nc1cc[n+](CC(=O)c2ccc3c(c2)OCCO3)cc1 | + | . | 82 | .
CC(=O)c1cccc(NC(=S)N2c3ccccc3CC2C)c1 (stereo unspecified) | . | . | . | .
O=C1C=CC2(O[C@H](c3ccccc3)[C@@H](c3ccccc3)O2)[C@H](Sc2ccccc2O)C1 | + | / | . | /
O=S(=O)(c1ccccc1)c1nnn2c1nc(NC1CCN(Cc3ccccc3)CC1)c1ccccc12 | + | . | . | .
Cc1ccc(N(C(=O)CNC(=O)c2ccco2)C(C(=O)NCC2CCCO2)c2ccccc2)cc1C (stereo unspecified) | . | . | 53 | .
COc1ccc(/C=C/C(=O)O)cc1S(=O)(=O)N1CCCc2ccccc21 | . | . | . | .
Cc1cccc(-c2cnc(C(O)c3ccc(Cl)cc3C)[nH]2)c1 (stereo unspecified) | . | / | . | /
CCOC(=O)C1CCN(C(=O)c2ccc3c(c2)OCCO3)CC1 | . | . | . | /
COc1ccc(/C=C/C(=O)c2cc(F)ccc2OC(=O)c2ccccc2)cc1OC | / | . | / | .
Cc1cc(Cl)n2c(nc3cc(F)c(F)cc32)c1C#N | ? | / | 77 | /

Screening results deposited in PubChem BioAssay by several laboratories.
